Measured values published in ChEMBL document CHEMBL5137045, “Discovery of 2-(furan-2-ylmethylene)hydrazine-1-carbothioamide derivatives as novel inhibitors of SARS-CoV-2 main protease” (Eur J Med Chem, 2022).

Each compound was assayed against Replicase polyprotein 1ab (Severe acute respiratory syndrome coronavirus 2) (UniProt P0DTD1) (assay: Inhibition of SARS CoV-2 main protease at 50 uM using DABCYL-KTSAVLQSGFRKM-E(EDANS)-NH2 as substrate preincubated for 30 mins followed by substrate addition and measured after 20 mins relative to control). Conditions: time 50.0 min.
In short: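 FRET protease assay in 40 mM PBS, 100 mM NaCl, 1 mM EDTA, 0.1% Triton, pH 7.3. M^pro (0.5 μM) was preincubated with inhibitor 30 min at room temperature, then 20 μM substrate was added. Cleavage fluorescence (ex 360/em 460 nm) was read for 20 min. This covers preliminary screening and IC50; IC50 from Hill1 fit.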
With `COCc1c(Br)c(C)nc(OCC(=O)N/N=C/c2ccc(-c3cccc(C(=O)O)c3)o2)c1C#N` the inhibition was 32.9%. For `CSC1=NSC2=NC(=O)/C(=C\c3ccc(-c4cccc(C(=O)O)c4)o3)C(=N)N12`, the inhibition was less than 20%. With `O=C(Cn1c2ccccc2c(=O)c2ccccc21)N/N=C/c1ccc(-c2ccccc2)o1` the inhibition was 21.3%. `O=C(O)c1ccc(-c2ccc(/C=N/NC(=S)Nc3cccc(C(F)(F)F)c3)o2)cc1` gave an inhibition of 38.6%. `C=C(C)CNC(=S)Nc1c(C)n(C)n(-c2ccccc2)c1=O` was tested, and the inhibition was less than 20%. `CNC(=S)N/N=C/c1ccc(-c2cccc(C(=O)O)c2)o1` showed an inhibition of 22.2%. With `O=C(N/N=C/c1ccc(-c2ccc([N+](=O)[O-])cc2)o1)c1cc2ccccc2cc1O` the inhibition was less than 20%. Compound `Cc1c(NC(=S)NC(=O)COc2ccccc2)c(=O)n(-c2ccccc2)n1C` has an inhibition of less than 20%. For `N#Cc1c(/N=C/c2ccc(-c3ccc(Cl)c(C(=O)O)c3)o2)sc2c1CCCC2`, the inhibition was less than 20%. With `NC(=S)N/N=C/c1ccc(-c2ccc(C(=O)O)cc2)cc1` the inhibition was 64%. `Cc1c(NC(=S)NC(=O)c2ccncc2)c(=O)n(-c2ccccc2)n1C` was tested, and the inhibition was less than 20%. Work on `O=c1sn(-c2cccc3ccccc23)c(=O)n1Cc1ccccc1` yielded an inhibition of 98.6%. `O=C(Cn1c2ccccc2c(=O)c2ccccc21)N/N=C/c1ccc(-c2ccc([N+](=O)[O-])cc2Cl)o1` was tested, and the inhibition was 24.1%. With `COc1ccccc1OCC(=O)N/N=C/c1ccc(-c2cccc([N+](=O)[O-])c2)o1` the inhibition was 24.2%. For `O=C(O)c1cc(N/N=C/c2ccc(-c3ccc(Cl)c(C(=O)O)c3)o2)ccc1Cl`, the inhibition was 28.2%. Work on `Cc1c(NC(=S)NCc2ccco2)c(=O)n(-c2ccccc2)n1C` yielded an inhibition of less than 20%. For `N#C/C(=C\c1ccc(-c2cccc(C(=O)O)c2)o1)c1nc2ccccc2[nH]1`, the inhibition was less than 20%. Work on `O=C(O)c1cccc(-c2ccc(/C=N/Nc3nc(N4CCCC4)nc(N4CCCC4)n3)o2)c1` yielded an inhibition of less than 20%. Work on `CC1=NN(c2ccc(C)c(Cl)c2)C(=O)/C1=C\c1ccc(-c2ccc(C(=O)O)cc2)o1` yielded an inhibition of less than 20%. For `CC1=CC2=NC(=O)/C(=C\c3ccc(-c4cccc(C(=O)O)c4)o3)C(=N)N2O1`, the inhibition was less than 20%. Work on `O=C1NC(=S)N/C1=C/c1ccc(-c2ccccc2C(=O)O)o1` yielded an inhibition of less than 20%. Work on `O=C(NCCCn1ccnc1)/C(=C\c1ccc(-c2cccc([N+](=O)[O-])c2)o1)NC(=O)c1ccccc1` yielded an inhibition of 28.8%. Compound `CCNC(S)=Nc1c(C)n(C)n(-c2ccccc2)c1=O` has an inhibition of less than 20%. `Cc1c(NC(=S)NC(=O)c2ccc(F)cc2)c(=O)n(-c2ccccc2)n1C` was tested, and the inhibition was less than 20%. Compound `CCOC(=O)c1ccc(-c2ccc(/C=N/NC(=O)Cn3c4ccccc4c(=O)c4ccccc43)o2)cc1` has an inhibition of less than 20%. With `Cc1c(N=C(S)Nc2ccccc2)c(=O)n(-c2ccccc2)n1C` the inhibition was less than 20%. `O=[N+]([O-])c1cccc(-c2ccc(/C=N/NC(=S)NC3CCS(=O)(=O)C3)o2)c1` (stereo not given) showed an inhibition of 30.2%. With `Cc1cccc(NC(=O)CN2C(=O)N/C(=C\c3ccc(-c4cccc(C(=O)O)c4)o3)C2=O)c1` the inhibition was 24.2%. In the case of `O=C(N/N=C/c1ccc(-c2cccc(C(=O)O)c2)o1)Nc1ccc(Cl)cc1`, the inhibition is reported as 44.6%. For `CCOC(=O)c1ccc(NC(=S)Nc2c(C)n(C)n(-c3ccccc3)c2=O)cc1`, the inhibition was less than 20%. In the case of `COc1ccc(-c2ccc(/C=N/NC(=O)Cn3c(-c4nonc4N)nc4ccccc43)o2)c([N+](=O)[O-])c1`, the inhibition is reported as less than 20%. `CNC(=S)N/N=C/c1ccc(-c2ccc(C(=O)O)cc2)o1` was tested, and the inhibition was 39.5%. `Nc1nonc1-c1nc2ccccc2n1CC(=O)N/N=C/c1ccc(-c2cccc(C(F)(F)F)c2)o1` was tested, and the inhibition was 25.5%. Work on `O=C1NN(c2ccc(F)cc2)C(=O)/C1=C\c1ccc(-c2cccc(C(=O)O)c2)o1` yielded an inhibition of 33.8%. For `Cc1cc(-c2ccc(/C=N/NC(=O)Cn3c(-c4nonc4N)nc4ccccc43)o2)ccc1[N+](=O)[O-]`, the inhibition was 42.9%. `O=C(O)c1cccc(-c2ccc(/C=N/n3cnc4sc5c(c4c3=O)CCCC5)o2)c1` gave an inhibition of 30%. `O=C(Cn1c2ccccc2c(=O)c2ccccc21)N/N=C/c1ccc(-c2ccc([N+](=O)[O-])cc2)o1` gave an inhibition of 30%. With `NC(=S)N/N=C/c1ccc(-c2cccc3ccccc23)o1` the inhibition was 73.2%. Work on `Cc1c(C(=O)N/N=C/c2ccc(-c3ccc(Cl)c(C(=O)O)c3)o2)sc(N)c1C#N` yielded an inhibition of 35.8%. `Cc1c(NC(=S)N/N=C/c2ccc(-c3ccc(Br)cc3)o2)c(=O)n(-c2ccccc2)n1C` showed an inhibition of 27.7%. `O=C(N/N=C/c1ccc([N+](=O)[O-])o1)c1c[nH]c2ccccc12` was tested, and the inhibition was less than 20%. `Cc1c(/N=C/c2ccc(-c3cccc([N+](=O)[O-])c3)o2)c(=O)n(-c2ccccc2)n1C` gave an inhibition of less than 20%. `NC(=O)N/N=C/c1ccc(-c2ccc([N+](=O)[O-])cc2)o1` showed an inhibition of less than 20%. `Cc1c(NC(N)=S)c(=O)n(-c2ccccc2)n1C` was tested, and the inhibition was less than 20%. `O=C(Cn1c2ccccc2c(=O)c2ccccc21)N/N=C/c1ccc(-c2cccc([N+](=O)[O-])c2)o1` showed an inhibition of 26.8%. In the case of `Cc1cc(-c2ccc(/C=N/NC(=O)Nc3ccccc3)o2)c(C)c([N+](=O)[O-])c1`, the inhibition is reported as less than 20%. Compound `Nc1nonc1C(=O)N/N=C/c1ccc(-c2cccc([N+](=O)[O-])c2)o1` has an inhibition of 31.2%. With `Cc1c(NC(=S)NC(=O)CC(C)C)c(=O)n(-c2ccccc2)n1C` the inhibition was less than 20%. With `Cc1c(NC(=S)N/N=C/c2ccccc2[N+](=O)[O-])c(=O)n(-c2ccccc2)n1C` the inhibition was less than 20%. Compound `Cc1c(NC(=S)N/N=C/C(Cl)=C/c2ccc([N+](=O)[O-])cc2)c(=O)n(-c2ccccc2)n1C` has an inhibition of 21.2%. Compound `NC(=S)N/N=C/c1ccc(-c2ccc3ccccc3c2)o1` has an inhibition of 54.1%. `COc1ccc(/N=C2/S/C(=C\c3ccc(-c4ccc(Cl)c(C(=O)O)c4)o3)C(=O)N2C)cc1` gave an inhibition of 27.1%. Work on `COCc1cc(C)nc(OCC(=O)N/N=C/c2ccc(-c3ccc(C(=O)O)cc3)o2)c1C#N` yielded an inhibition of 36.2%. `O=C(O)c1cccc(-c2ccc(/C=N/NC(=O)C3COc4ccccc4O3)o2)c1` (stereo not given) gave an inhibition of 33.7%. `Cc1cccc(C(=O)NC(=S)Nc2c(C)n(C)n(-c3ccccc3)c2=O)c1` gave an inhibition of less than 20%. With `O=C(Cn1c2ccccc2c(=O)c2ccccc21)N/N=C/c1ccc(-c2cc([N+](=O)[O-])ccc2Cl)o1` the inhibition was less than 20%. `O=C(O)c1ccc(-c2ccc(/C=N/NC(=S)Nc3ccc(Cl)cc3)o2)cc1` showed an inhibition of 27.5%. In the case of `Cc1ccc(-c2ccc(/C=N/NC(=O)Cn3c4ccccc4c(=O)c4ccccc43)o2)cc1[N+](=O)[O-]`, the inhibition is reported as 55.4%. `CC1=NN(c2cccc(C(=O)O)c2)C(=O)/C1=C\c1ccc(-c2cccc(C(=O)O)c2)o1` was tested, and the inhibition was 28.5%. `Cc1c(NC(=S)N(C)CCC#N)c(=O)n(-c2ccccc2)n1C` showed an inhibition of less than 20%. `Cc1c(-c2ccc(/C=N/NC(=O)Cn3c(-c4nonc4N)nc4ccccc43)o2)ccc([N+](=O)[O-])c1C` showed an inhibition of less than 20%. Compound `Cc1ccc(OCC(=O)N/N=C/c2ccc(-c3cc([N+](=O)[O-])ccc3Cl)o2)c(C)c1` has an inhibition of less than 20%. In the case of `O=C(Cn1c2ccccc2c(=O)c2ccccc21)N/N=C/c1ccc(-c2ccc(O)c(C(=O)O)c2)o1`, the inhibition is reported as 54.5%. `Cc1cc(C(=O)O)ccc1-c1ccc(/C=N/NC(=S)NCc2ccccc2)o1` showed an inhibition of 55.9%. `Nc1nonc1-c1nc2ccccc2n1CC(=O)N/N=C/c1ccc(-c2ccccc2C(=O)O)o1` showed an inhibition of 41.7%. With `COc1cccc(C(=O)NCC(=O)N/N=C/c2ccc([N+](=O)[O-])o2)c1` the inhibition was less than 20%. `O=C(N/N=C/c1ccc([N+](=O)[O-])o1)c1ccc(O)cc1O` showed an inhibition of less than 20%. Work on `O=C(N/N=C/c1ccc(-c2ccc([N+](=O)[O-])cc2)o1)/C(=C\c1ccccc1O)NC(=O)c1ccccc1` yielded an inhibition of 38.3%. Work on `N=C1S/C(=C/c2ccc(-c3cccc(C(=O)O)c3)o2)C(=O)N1c1nonc1N` yielded an inhibition of 30.3%. For `O=C(O)c1ccc(-c2ccc(/C=N/NC(=S)NC3CCCCC3)o2)cc1`, the inhibition was 37.3%. Work on `C=CCNC(=S)N/N=C/c1ccc(-c2ccc([N+](=O)[O-])cc2)o1` yielded an inhibition of 51.4%. Work on `COCc1cc(C)nc(OCC(=O)N/N=C/c2ccc(-c3cccc(C(=O)O)c3)o2)c1C#N` yielded an inhibition of 37.3%. In the case of `O=C(O)c1cc(-c2ccc(/C=N/Nc3nc(Nc4ccccc4)nc(Nc4ccccc4)n3)o2)ccc1O`, the inhibition is reported as 34.6%. In the case of `Cc1c(NC(=S)NC(=O)c2cccc(I)c2)c(=O)n(-c2ccccc2)n1C`, the inhibition is reported as less than 20%. Compound `COCc1c(Br)c(C)nc(OCC(=O)N/N=C/c2ccc(-c3ccc(Cl)c(C(=O)O)c3)o2)c1C#N` has an inhibition of 38.3%. `Cc1c(NC(=S)NC(=O)c2ccccc2)c(=O)n(-c2ccccc2)n1C` gave an inhibition of less than 20%. With `C=CCNC(=S)N/N=C/c1ccc(-c2ccccc2[N+](=O)[O-])o1` the inhibition was 28.4%. With `Cc1ccc([N+](=O)[O-])cc1-c1ccc(/C=N/NC(=O)Cn2c3ccccc3c(=O)c3ccccc32)o1` the inhibition was 22.5%. `O=C(O)c1cc(-c2ccc(/C=C3\NC(=O)N(Cc4ccccc4F)C3=O)o2)ccc1Cl` showed an inhibition of 53.4%. `O=C(O)c1cccc(-c2ccc(/C=c3/sc4nc5ccccc5n4c3=O)o2)c1` showed an inhibition of less than 20%. In the case of `O=C(O)c1cccc(-c2ccc(/C=N/NC(=S)Nc3cccc(C(F)(F)F)c3)o2)c1`, the inhibition is reported as 43%. In the case of `Cc1c(NC(=S)NC(=O)c2ccc(Cl)cc2)c(=O)n(-c2ccccc2)n1C`, the inhibition is reported as less than 20%. `Nc1nonc1-c1cc2ccccc2n1CC(=O)N/N=C/c1ccc(-c2cccc(C(=O)O)c2)o1` was tested, and the inhibition was less than 20%. `O=[N+]([O-])c1cccc(-c2ccc(/C=N/NC(=S)Nc3ccccc3)o2)c1` gave an inhibition of less than 20%. For `Nc1nonc1-c1nc2ccccc2n1CC(=O)N/N=C/c1ccc(-c2ccc([N+](=O)[O-])cc2)o1`, the inhibition was 30.1%. With `Cc1c(NC(=S)NCCCN(C)C)c(=O)n(-c2ccccc2)n1C` the inhibition was less than 20%. `O=C(O)c1cc(-c2ccc(/C=N/Nc3nc4nonc4nc3Nc3ccc(Br)cc3)o2)ccc1O` gave an inhibition of 45.9%. For `O=C(COCc1ccccc1Cl)N/N=C/c1ccc(-c2ccc([N+](=O)[O-])cc2)o1`, the inhibition was 23.3%. Compound `Cc1c(NC(=S)NC(=O)c2cccc(Br)c2)c(=O)n(-c2ccccc2)n1C` has an inhibition of less than 20%. For `C/C(=N\NC(=S)Nc1c(C)n(C)n(-c2ccccc2)c1=O)c1cccc([N+](=O)[O-])c1`, the inhibition was less than 20%.
